Measured values reported in ChEMBL document CHEMBL1122340, “11,12-secoprostaglandins. 6. Interphenylene analogues of acylhydroxyalkanoic acids and related compounds as renal vasodilators” (1983).

Assays:
[1] = tested on: Canis familiaris; test: Mean heart rate in conscious dog at 4-5 hr after 5 mg/kg (po) compound administration; type: functional, Canis lupus familiaris
Summary of the method: (§1)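 Conscious dogs, 3 per group. Dose 5 mg/kg given orally in a gelatin capsule; lactose capsule as placebo. Renal blood flow (flow meters), arterial pressure (transducer) and heart rate recorded digitally every 2 min through a 30-min predrug control period and 5 h postdose. Readings averaged for the control period and for each posttreatment hour; means ± SE.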

[2] = tested on: Canis familiaris; test: Mean renal blood flow (RBF) in conscious dog at 4-5 hr after 5 mg/kg (po); type: functional, Canis lupus familiaris, Kidney; summary of the method: as §1
[3] = tested on: Canis familiaris; test: Mean arterial blood pressure in conscious dog at 1-2 hr after 5 mg/kg (po) compound administration; type: functional, Canis lupus familiaris; summary of the method: as §1
[4] = tested on: Canis familiaris; test: Mean heart rate in conscious dog at 3-4 h after 5 mg/kg (po) compound administration; type: functional, Canis lupus familiaris; summary of the method: as §1
[5] = tested on: Canis familiaris; test: Mean arterial blood pressure in conscious dog at 0-1 hr after 5 mg/kg (po) compound administration; type: functional, Canis lupus familiaris; summary of the method: as §1
[6] = tested on: Canis familiaris; test: Mean heart rate in conscious dog at 2-3 hr after 5 mg/kg (po) compound administration; type: functional, Canis lupus familiaris; summary of the method: as §1
[7] = tested on: Canis familiaris; test: Mean renal blood flow (RBF) in conscious dog at 1-2h after 5 mg/kg (po); type: functional, Canis lupus familiaris, Kidney; summary of the method: as §1
[8] = tested on: Canis familiaris; test: Mean arterial blood pressure in conscious dog at 4-5 h after 5 mg/kg (po) compound administration; type: functional, Canis lupus familiaris; summary of the method: as §1
[9] = tested on: Canis familiaris; test: Mean arterial blood pressure in conscious dog at 3-4 h after 5 mg/kg (po) compound administration; type: functional, Canis lupus familiaris; summary of the method: as §1
[10] = tested on: Canis familiaris; test: Mean renal blood (RBF) flow in conscious dog at 0-1 hr after 5 mg/kg (po); type: functional, Canis lupus familiaris, Kidney; summary of the method: as §1
[11] = tested on: Canis familiaris; test: Mean heart rate in conscious dog at 1-2 hr after 5 mg/kg (po) compound administration; type: functional, Canis lupus familiaris; summary of the method: as §1
[12] = tested on: Canis familiaris; test: Mean heart rate in conscious dog at 0-1 hr after 5 mg/kg (po) compound administration; type: functional, Canis lupus familiaris; summary of the method: as §1
[13] = tested on: Canis familiaris; test: Mean arterial blood pressure in conscious dog at 2-3 h after 5 mg/kg (po) compound administration; type: functional, Canis lupus familiaris; summary of the method: as §1
[14] = tested on: Canis familiaris; test: Percentage change in renal resistance in anesthetized dogs; type: functional, Canis lupus familiaris
Summary of the method: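 Anesthetized dogs, femoral artery and vein catheterized for BP and iv injection; at least 30 min recovery after surgery. Mean renal blood flow and mean arterial BP sampled at 1-min intervals over a 30-min control period, then 500 µg/kg given iv bolus in aqueous solution as Na salt, monitored 30 min more. Renal resistance = mean BP / mean RBF. Two dogs per compound; saline placebo in three dogs.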

[15] = tested on: Canis familiaris; test: Mean renal blood flow in (RBF) conscious dog at 3-4 hr after 5 mg/kg (po); type: functional, Canis lupus familiaris, Kidney; summary of the method: as §1
[16] = tested on: Canis familiaris; test: Mean renal blood flow (RBF) in conscious dog at 2-3 hr after 5 mg/kg (po); type: functional, Canis lupus familiaris, Kidney; summary of the method: as §1

Compound: CCCCCC(O)CCCC(CCCc1ccc(C(=O)O)cc1)C(C)=O (stereo unspecified)
- HR [1]: 68 beats min-1
- RBF [2]: 124 mL/min
- MABP [3]: 106 mmHg
- HR [4]: 64 beats min-1
- MABP [5]: 116 mmHg
- HR [6]: 74 beats min-1
- RBF [7]: 194 mL/min
- MABP [8]: 106 mmHg
- MABP [9]: 95 mmHg
- RBF [10]: 137 mL/min
- HR [11]: 73 beats min-1
- HR [12]: 74 beats min-1
- MABP [13]: 97 mmHg
- Change [14]: -47%
- RBF [15]: 139 mL/min
- RBF [16]: 173 mL/min

Compound: CCCCCC(O)CCCC(CCCc1ccc(C(=O)O)cc1)C(C)O (stereo unspecified)
- Change [14]: -19%

Compound: CS(=O)(=O)N(CCCc1ccc(C(=O)O)cc1)CCCC1(O)CCCCC1
- Change [14]: -7%

Compound: CS(=O)(=O)N(CC#CC1(O)CCCCC1)CCCc1ccc(C(=O)O)cc1
- Change [14]: -10%

Compound: CCCCCC(O)CCCC(Cc1ccc(CCC(=O)O)cc1)C(C)=O (stereo unspecified)
- Change [14]: 13%

Compound: CC(=O)C(CCCc1ccc(C(=O)O)cc1)CCCC1(O)CCCCC1 (stereo unspecified)
- Change [14]: -42%

Compound: CCCCCC(O)CCCN(CCCc1ccc(C(=O)O)cc1)S(C)(=O)=O (stereo unspecified)
- Change [14]: 5%

Compound: CCCCCC(O)CCCC(CCCCc1ccc(C(=O)O)cc1)C(C)=O (stereo unspecified)
- Change [14]: 18%

Compound: CCCCCC(O)CCCC(CCCCc1ccccc1C(=O)O)C(C)=O (stereo unspecified)
- Change [14]: 19%

Compound: CCCCCC(O)CCCC(CCCc1cccc(C(=O)O)c1)C(C)=O (stereo unspecified)
- Change [14]: -20%

Compound: CCCOCC(O)CCCC(CCCc1ccc(C(=O)O)cc1)C(C)=O (stereo unspecified)
- Change [14]: -43%
